Laboratory results from ChEMBL document CHEMBL5653631, “A Potent and Selective ULK1 Inhibitor Suppresses Autophagy and Sensitizes Cancer Cells to Nutrient Stress” (iScience, 2018).
One block for each compound: values may come before it.

Key:
[1] = target: Serine/threonine-protein kinase SBK1 (Homo sapiens) (UniProt Q52WX2); assay: Inhibition of human recombinant SBK1 at 500 nM in presence of ATP by radiometric assay relative to control
[2] = target: Cyclin-dependent kinase 12 (Homo sapiens) (UniProt Q9NYV4); assay: Inhibition of human recombinant CRK7 at 500 nM related to control ULK1
[3] = target: Serine/threonine-protein kinase pim-1 (Homo sapiens) (UniProt P11309); assay: Inhibition of human recombinant PIM1 at 500 nM related to control ULK1
[4] = target: Platelet-derived growth factor receptor alpha (Homo sapiens) (UniProt P16234); assay: Inhibition of human recombinant PDGFRa at 500 nM related to control ULK1
[5] = target: T1, Eukaryotic elongation factor 2 kinase (Homo sapiens) (UniProt O00418); assay: Inhibition of human recombinant eEF2K at 500 nM in presence of ATP by radiometric assay relative to control
T1 sequence (whole entry): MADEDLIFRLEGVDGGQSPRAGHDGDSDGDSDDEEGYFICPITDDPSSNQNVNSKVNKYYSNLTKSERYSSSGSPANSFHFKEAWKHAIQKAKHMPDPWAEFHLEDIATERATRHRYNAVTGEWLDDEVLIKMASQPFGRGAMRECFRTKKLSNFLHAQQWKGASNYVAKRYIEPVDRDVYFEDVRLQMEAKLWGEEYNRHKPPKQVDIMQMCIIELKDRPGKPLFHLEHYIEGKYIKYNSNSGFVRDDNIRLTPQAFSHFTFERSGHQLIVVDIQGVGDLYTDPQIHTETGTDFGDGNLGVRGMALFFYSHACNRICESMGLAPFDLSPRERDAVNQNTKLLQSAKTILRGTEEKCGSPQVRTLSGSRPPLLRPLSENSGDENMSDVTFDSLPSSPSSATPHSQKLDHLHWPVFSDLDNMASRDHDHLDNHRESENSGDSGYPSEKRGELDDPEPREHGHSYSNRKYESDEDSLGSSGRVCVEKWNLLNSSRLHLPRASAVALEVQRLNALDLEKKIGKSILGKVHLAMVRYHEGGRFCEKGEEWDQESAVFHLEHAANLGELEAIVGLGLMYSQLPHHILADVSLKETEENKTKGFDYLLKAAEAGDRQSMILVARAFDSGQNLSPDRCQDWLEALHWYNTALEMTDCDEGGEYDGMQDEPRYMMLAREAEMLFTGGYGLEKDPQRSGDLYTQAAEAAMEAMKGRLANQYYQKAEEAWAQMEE

[6] = target: T2, Serine/threonine-protein kinase A-Raf (Homo sapiens) (UniProt P10398); assay: Inhibition of human recombinant ARAF at 500 nM related to control ULK1
T2 sequence (whole entry): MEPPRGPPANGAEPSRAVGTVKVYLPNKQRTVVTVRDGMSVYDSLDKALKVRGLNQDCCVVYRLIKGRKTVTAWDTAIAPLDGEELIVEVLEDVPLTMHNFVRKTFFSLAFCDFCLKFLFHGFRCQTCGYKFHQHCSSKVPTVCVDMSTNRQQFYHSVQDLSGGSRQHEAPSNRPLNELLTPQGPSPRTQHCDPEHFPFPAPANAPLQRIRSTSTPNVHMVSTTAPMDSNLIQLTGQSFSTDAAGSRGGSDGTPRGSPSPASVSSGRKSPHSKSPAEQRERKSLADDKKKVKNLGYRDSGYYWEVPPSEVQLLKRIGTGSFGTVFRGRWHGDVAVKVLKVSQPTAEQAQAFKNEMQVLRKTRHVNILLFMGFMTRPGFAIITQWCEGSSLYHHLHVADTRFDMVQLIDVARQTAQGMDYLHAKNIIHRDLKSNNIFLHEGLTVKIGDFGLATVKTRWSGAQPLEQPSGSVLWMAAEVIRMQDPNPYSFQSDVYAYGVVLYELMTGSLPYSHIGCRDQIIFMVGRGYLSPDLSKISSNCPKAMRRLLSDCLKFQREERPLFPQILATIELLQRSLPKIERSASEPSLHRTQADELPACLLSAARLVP
Summary of the method: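 Panel of 327 recombinant human kinases, each assayed in vitro by radiometric activity assay in duplicate at a single inhibitor concentration per compound, chosen with reference to its ULK1 inhibition. Activity remaining was expressed as percent of vehicle control, and percent inhibition was calculated as 100 minus percent activity remaining.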

[7] = target: Interferon-induced, double-stranded RNA-activated protein kinase (Homo sapiens) (UniProt P19525); assay: Inhibition of human recombinant PKR at 500 nM related to control ULK1
[8] = target: Ribosomal protein S6 kinase alpha-4 (Homo sapiens) (UniProt O75676); assay: Inhibition of human recombinant MSK2 at 500 nM in presence of ATP by radiometric assay relative to control
[9] = target: T3, Testis-specific serine/threonine-protein kinase 3 (Homo sapiens) (UniProt Q96PN8); assay: Inhibition of human recombinant TSSK3 at 40 nM related to control ULK1
T3 sequence (whole entry): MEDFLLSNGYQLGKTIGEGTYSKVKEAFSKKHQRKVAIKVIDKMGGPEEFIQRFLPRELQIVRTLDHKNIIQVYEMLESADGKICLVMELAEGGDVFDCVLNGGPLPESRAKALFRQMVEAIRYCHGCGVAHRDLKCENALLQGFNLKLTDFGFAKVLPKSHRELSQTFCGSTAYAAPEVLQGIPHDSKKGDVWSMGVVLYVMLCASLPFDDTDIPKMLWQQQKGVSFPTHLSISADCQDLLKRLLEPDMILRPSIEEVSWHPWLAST

[10] = target: Serine/threonine-protein kinase PAK 2 (Homo sapiens) (UniProt Q13177); assay: Inhibition of human recombinant PAK2 at 40 nM related to control ULK1
[11] = target: Serine/threonine-protein kinase SIK1 (Homo sapiens) (UniProt P57059); assay: Inhibition of human recombinant SIK at 40 nM related to control ULK1
[12] = target: Cyclin-dependent kinase 13 (Homo sapiens) (UniProt Q14004); assay: Inhibition of human recombinant CHED at 15 nM in presence of ATP by radiometric assay relative to control
[13] = target: Serine/threonine-protein kinase 24 (Homo sapiens) (UniProt Q9Y6E0); assay: Inhibition of human recombinant MST3 at 15 nM in presence of ATP by radiometric assay relative to control
Chain of Serine/threonine-protein kinase 24 (Homo sapiens) (Q9Y6E0 whole entry, looked up): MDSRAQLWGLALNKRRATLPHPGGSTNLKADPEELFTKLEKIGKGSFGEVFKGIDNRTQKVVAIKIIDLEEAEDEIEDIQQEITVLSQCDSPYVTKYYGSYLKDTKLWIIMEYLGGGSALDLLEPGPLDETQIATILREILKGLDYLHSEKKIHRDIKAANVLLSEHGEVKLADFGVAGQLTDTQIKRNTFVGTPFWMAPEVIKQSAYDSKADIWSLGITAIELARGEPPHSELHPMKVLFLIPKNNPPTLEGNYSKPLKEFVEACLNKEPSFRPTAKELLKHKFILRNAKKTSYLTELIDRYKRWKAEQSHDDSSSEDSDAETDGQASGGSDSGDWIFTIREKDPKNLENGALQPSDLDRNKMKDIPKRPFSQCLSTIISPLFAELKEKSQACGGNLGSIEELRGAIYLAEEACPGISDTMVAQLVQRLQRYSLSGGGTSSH

Chain of Ribosomal protein S6 kinase alpha-4 (Homo sapiens) (O75676 whole entry, looked up): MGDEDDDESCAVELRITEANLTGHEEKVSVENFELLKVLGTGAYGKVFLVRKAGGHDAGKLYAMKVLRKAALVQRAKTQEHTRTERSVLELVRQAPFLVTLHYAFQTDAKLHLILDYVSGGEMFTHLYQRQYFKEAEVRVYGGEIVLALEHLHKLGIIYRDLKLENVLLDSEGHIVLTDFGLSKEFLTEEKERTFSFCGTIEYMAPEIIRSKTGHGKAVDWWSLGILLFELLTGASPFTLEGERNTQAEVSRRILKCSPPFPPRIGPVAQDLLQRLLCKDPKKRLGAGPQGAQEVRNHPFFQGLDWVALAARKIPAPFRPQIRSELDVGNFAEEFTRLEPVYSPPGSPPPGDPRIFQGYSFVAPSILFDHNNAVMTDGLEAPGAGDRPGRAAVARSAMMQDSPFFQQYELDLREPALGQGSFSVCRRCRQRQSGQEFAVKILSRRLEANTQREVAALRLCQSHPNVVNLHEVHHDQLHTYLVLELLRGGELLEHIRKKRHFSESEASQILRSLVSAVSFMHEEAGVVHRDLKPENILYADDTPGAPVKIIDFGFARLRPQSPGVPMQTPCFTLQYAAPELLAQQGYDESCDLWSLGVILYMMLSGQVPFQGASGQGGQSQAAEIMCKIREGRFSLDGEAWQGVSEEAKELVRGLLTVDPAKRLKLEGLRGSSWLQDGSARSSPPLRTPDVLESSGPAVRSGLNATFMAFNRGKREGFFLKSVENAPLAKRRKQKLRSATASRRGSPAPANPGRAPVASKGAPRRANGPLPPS
Chain of Serine/threonine-protein kinase SIK1 (Homo sapiens) (P57059 whole entry): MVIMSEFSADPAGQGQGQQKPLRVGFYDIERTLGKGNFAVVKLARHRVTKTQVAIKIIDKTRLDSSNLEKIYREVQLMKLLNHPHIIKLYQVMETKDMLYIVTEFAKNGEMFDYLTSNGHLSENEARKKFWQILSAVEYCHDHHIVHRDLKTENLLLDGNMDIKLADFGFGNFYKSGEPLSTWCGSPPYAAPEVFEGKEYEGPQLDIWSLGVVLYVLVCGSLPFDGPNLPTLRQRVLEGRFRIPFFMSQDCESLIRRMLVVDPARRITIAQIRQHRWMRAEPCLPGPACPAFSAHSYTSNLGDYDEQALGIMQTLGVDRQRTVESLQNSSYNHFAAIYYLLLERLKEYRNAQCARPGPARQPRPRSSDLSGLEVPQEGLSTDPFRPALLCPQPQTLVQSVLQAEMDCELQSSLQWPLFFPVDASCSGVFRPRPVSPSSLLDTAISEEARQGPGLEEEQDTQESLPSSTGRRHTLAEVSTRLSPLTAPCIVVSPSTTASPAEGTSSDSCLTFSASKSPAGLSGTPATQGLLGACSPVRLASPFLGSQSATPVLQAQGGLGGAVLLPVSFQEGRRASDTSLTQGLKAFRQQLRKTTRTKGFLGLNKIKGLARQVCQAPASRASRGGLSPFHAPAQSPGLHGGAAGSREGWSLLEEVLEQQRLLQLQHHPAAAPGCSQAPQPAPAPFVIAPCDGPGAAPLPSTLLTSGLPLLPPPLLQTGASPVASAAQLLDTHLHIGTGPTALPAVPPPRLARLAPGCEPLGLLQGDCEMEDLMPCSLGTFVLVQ
Chain of Serine/threonine-protein kinase pim-1 (Homo sapiens) (P11309 whole entry, looked up): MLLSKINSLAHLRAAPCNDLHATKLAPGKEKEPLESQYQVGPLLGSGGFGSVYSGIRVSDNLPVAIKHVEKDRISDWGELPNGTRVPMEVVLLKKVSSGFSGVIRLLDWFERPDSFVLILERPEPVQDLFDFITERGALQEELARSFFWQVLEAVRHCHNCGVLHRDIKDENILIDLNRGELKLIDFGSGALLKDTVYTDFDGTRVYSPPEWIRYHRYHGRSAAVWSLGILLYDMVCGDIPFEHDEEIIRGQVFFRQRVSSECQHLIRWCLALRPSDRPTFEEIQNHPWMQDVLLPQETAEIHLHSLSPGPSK
Chain of Cyclin-dependent kinase 12 (Homo sapiens) (Q9NYV4 whole entry, looked up): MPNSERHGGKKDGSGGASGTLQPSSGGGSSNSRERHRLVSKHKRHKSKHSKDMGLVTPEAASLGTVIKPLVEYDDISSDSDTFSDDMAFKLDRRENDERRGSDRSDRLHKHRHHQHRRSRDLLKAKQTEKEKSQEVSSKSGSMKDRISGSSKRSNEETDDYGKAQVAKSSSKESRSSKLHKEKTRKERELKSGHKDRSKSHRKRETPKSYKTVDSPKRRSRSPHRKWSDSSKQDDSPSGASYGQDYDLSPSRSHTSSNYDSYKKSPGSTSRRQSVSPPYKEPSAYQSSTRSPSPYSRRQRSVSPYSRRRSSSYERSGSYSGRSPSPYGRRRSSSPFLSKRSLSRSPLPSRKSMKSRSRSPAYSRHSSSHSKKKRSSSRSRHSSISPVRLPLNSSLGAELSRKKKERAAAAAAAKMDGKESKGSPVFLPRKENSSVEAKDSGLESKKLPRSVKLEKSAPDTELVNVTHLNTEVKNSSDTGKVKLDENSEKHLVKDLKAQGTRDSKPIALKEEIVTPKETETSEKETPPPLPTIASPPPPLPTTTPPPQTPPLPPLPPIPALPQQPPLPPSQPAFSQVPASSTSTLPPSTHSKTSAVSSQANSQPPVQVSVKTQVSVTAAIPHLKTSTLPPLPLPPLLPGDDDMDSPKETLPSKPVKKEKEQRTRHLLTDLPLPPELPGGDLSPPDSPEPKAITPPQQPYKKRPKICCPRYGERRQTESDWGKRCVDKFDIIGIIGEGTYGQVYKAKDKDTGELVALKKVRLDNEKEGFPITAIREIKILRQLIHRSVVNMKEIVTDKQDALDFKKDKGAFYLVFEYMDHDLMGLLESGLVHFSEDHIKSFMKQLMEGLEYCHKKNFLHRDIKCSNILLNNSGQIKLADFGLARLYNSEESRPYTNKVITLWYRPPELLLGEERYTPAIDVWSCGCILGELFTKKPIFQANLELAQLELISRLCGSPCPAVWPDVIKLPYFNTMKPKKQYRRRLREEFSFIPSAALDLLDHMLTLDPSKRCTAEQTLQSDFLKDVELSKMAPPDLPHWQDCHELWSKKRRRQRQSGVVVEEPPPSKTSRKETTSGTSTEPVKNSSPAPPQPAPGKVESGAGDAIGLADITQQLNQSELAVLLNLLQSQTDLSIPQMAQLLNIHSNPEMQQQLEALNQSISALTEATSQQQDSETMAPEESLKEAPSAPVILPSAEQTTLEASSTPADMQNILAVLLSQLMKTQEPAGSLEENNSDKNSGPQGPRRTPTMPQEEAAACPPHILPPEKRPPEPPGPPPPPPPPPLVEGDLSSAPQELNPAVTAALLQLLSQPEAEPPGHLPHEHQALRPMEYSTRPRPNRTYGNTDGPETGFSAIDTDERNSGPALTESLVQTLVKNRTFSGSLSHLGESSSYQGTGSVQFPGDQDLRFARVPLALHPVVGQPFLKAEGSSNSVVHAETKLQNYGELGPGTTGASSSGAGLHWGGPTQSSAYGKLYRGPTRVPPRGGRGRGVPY
Chain of Platelet-derived growth factor receptor alpha (Homo sapiens) (P16234 whole entry): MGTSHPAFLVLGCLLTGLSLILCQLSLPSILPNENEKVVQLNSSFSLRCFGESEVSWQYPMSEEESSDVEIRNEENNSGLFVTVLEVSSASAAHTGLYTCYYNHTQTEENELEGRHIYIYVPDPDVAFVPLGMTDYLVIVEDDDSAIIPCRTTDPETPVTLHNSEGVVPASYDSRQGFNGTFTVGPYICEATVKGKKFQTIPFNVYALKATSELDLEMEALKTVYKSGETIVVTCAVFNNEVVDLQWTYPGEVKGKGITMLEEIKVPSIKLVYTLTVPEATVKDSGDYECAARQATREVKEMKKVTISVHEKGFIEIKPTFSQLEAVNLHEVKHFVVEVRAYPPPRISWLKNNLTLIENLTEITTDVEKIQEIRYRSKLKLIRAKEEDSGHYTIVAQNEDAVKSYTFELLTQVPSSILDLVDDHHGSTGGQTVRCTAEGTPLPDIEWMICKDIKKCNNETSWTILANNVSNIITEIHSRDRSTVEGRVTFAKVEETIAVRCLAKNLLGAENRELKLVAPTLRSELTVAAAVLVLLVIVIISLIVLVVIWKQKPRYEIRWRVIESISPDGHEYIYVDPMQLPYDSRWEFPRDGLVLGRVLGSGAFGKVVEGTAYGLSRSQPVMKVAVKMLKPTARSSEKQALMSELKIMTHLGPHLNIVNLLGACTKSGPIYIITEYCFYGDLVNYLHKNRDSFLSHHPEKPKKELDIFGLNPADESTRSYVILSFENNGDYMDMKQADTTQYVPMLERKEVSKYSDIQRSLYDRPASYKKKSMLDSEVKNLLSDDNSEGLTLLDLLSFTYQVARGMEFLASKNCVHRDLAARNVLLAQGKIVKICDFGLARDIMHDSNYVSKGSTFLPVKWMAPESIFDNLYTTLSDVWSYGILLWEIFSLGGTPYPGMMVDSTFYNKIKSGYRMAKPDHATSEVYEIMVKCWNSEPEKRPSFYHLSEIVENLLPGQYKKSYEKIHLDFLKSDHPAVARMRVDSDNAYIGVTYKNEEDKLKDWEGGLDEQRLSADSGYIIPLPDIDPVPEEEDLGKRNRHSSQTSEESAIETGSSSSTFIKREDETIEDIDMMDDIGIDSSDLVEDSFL

inhibition [1]: 50%
fold change (FC) [2]: 0
fold change (FC) [3]: 0.03
fold change (FC) [4]: 0
inhibition [5]: 14%
fold change (FC) [6]: 0
fold change (FC) [7]: 0.05
inhibition [8]: 0%
Structure (SMILES): CNC(=O)c1ccccc1Oc1nc(Nc2cc(OC)c(OC)c(OC)c2)ncc1Br

fold change (FC) [9]: 0
fold change (FC) [10]: 0
fold change (FC) [11]: 0.27
Structure (SMILES): O=C(N[C@@H](C1CC1)C(F)(F)F)c1cc(-c2cnn3cc(-c4ccc(F)cc4)cnc23)cs1

inhibition [12]: 0%
inhibition [13]: 0%
Structure (SMILES): CC(C)[C@H](NC(=O)c1cc(-c2cnn3cc(-c4ccc(OCCN5CCCCC5)cc4)cnc23)cs1)C(F)(F)F
